Compounds with a hit are over-represented: about 3.5% of the library has one in this group of screens.
FN deposit inh: fibronectin deposition inhibition; AH1F fibroblasts, Alexa488-fibronectin deposition fluorescence, overnight; inhibition, % at 12.6 µM; actives 0.086% (n = 350,000); AID 743247;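 active means mean inhibition across replicates of 30% or more, regardless of how many single replicates reach that level; inconclusive means mean under 30% yet at least half of replicates reach 30%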;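 further: positive control wells lacked labelled fibronectin entirely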
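material = AH1F fibroblast monolayer depositing Alexa488-labelled fibronectin into matrix | amount = 10000 AH1F cells/well | buffer or medium = DMEM plus 2% serum, read in PBS | incubation = 1 h cell adhesion before compound, then overnight fibronectin incubation | detection = fluorescence at 485 nm excitation, 525 nm emission | evaluation = percent inhibition as loss of matrix-bound fibronectin fluorescence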
PglD DTNB: blocks C. jejuni PglD acetyltransferase activity; inhibition, % at 12.5 µM; purified PglD enzyme, DTNB colorimetric CoA detection; actives 0.098% (n = 360,000); in the data active means inhibition above about 16%, passing the limit was not always enough; inconclusive means no clear call, values can overlap the other calls
Env fusion inh: blocks HIV Env-driven cell-cell fusion | actives 1.1% (n = 360,000) | HeLa-JRFL Env/CEM21 cell fusion, luciferase | inhibition, % at 12.3 µM | AID 651610;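 active means mean replicate inhibition score of at least 50 and every replicate individually at or above 50; inconclusive means only one of the two criteria met; inactive means mean below 50 and not all replicates reaching 50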;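 further: 0% = plate neutral controls and 100% = maraviroc near 300 nM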
DENV2 CPE: inhibitors of DENV2 cytopathic effect. DENV2-infected cells, cytopathic effect rescue, plate reader. CPE inhibition, % at 9.99 µM. actives 1.7% (n = 350,000); in the data active means CPE inhibition above about 20%, passing the limit was not always enough; inconclusive means no clear call, values can overlap the other calls; tested in BHK-21 cells;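 further: 0% = median of neutral control wells and 100% = median of positive control wells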
PGC1a acetyl inh: PGC1a acetylation modulation, inhibitor mode; U2OS PGC1a acetylation, AlphaScreen anti-acetyl-lysine; with virally co-expressed GCN5 acetyltransferase; inhibition, % at 15.6 µM; actives 0.17% (n = 350,000);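 active means every replicate shows inhibition of at least 40%; inconclusive means mean inhibition at least 40% but some replicate below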;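 further: 0% = neutral control wells and 100% = positive control wells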
rRNA inh HTS: inhibits bacterial ribosomal RNA function over humanized ribosomes; E. coli WT GFP vs humanized-ribosome RFP mutants, fluorescence, 24 h; active compounds read low; DMSO median 0, no signal -100; GFP signal change (wild-type ribosome), % (no concentration beside the values); AID 720706; actives 1.6% (n = 350,000);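 active means significant combined selectivity score with lowered wild-type GFP, culture density cut under 30%, mutant RFP and density less affected; inactive means any of these conditions unmet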
AID977621: growth inhibition of wild-type GFP E. coli, dose response, H69 mutant RFP, cherry-pick. shares compounds with rRNA inh HTS. E. coli wild-type GFP strain growth, fluorescence, 24 h. activity change, negative = inhibition at 50 µM. 1,900 tested, under 10 active;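 active means Wild-type ribosome reporter drop at least double the humanized mutant ribosome reporter drop, growth loss under a set limit; inconclusive means no clear call, values can overlap the other calls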;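 further: wild-type GFP and H69 mutant RFP strains grown together 50/50 in each well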
AID977628: E. coli growth inhibition, wild-type GFP versus h24 humanized RFP strain, dose response, h24 mutant RFP vs wild-type GFP, cherry-pick | shares compounds with rRNA inh HTS | E. coli WT GFP strain growth, fluorescence, 24 h | activity change, negative = inhibition at 50 µM | 1,900 tested, under 10 active;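 active means compound lowering the normal-ribosome reporter at least twice as much as the humanized-ribosome reporter, growth loss under a set limit; inconclusive means no clear call, values can overlap the other calls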;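 further: wild-type GFP and h24 humanized RFP strains co-cultured 1 to 1 per well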
An asterisk follows results filed as active; ? = inconclusive; · = no result given; ! = not active in a repeat; [ ] = dose if it differs, or a comment.

SMILES	FN deposit inh	PglD DTNB	Env fusion inh	DENV2 CPE	PGC1a acetyl inh	rRNA inh HTS	AID977621	AID977628
O=C(c1ccc2c3c(cccc13)CC2)N1CCN(c2ncccn2)CC1	·	3	·	-8	-13	-28*	-12	-6.3
Cc1ccc(NC(=O)C2CCN(S(=O)(=O)c3ccc4c(c3)NC(=O)CO4)CC2)cc1	14	-1	7	6	-10	-18*	·	-17
O=C(c1ccc(Br)cc1)c1cc2ccc(O)cc2oc1=O	3	-6	0	-2	·	-33	·	·
CNC[C@H]1Oc2ccc(NC(=O)NC3CCCCC3)cc2CC(=O)N([C@H](C)CO)C[C@H]1C	1	1	3[16.7 µM]	?	3	1	·	·
CSc1nnnn1-c1ccc(Cl)cc1	5	·	-22	5	7	-32*	-18	-18
COc1ccc(-c2ccc([C@@H]3[C@H]4CN(C(=O)NC(C)C)CCCCN4[C@H]3CO)cc2)cc1	·	9	·	-8	-11	1	·	·
CC1CCCN(S(=O)(=O)c2ccc(NC(=O)Cc3ccc(S(=O)(=O)N4CCOCC4)s3)cc2)C1 (centres undefined)	-8	·	·	7	·	-4	·	·
CN1CCN(CC(=O)c2cc(C(C)(C)C)c(O)c(C(C)(C)C)c2)CC1	-4	-2	21	-4	-7	-31*	-2.8	-9.3
CN(C)CC#Cc1cccc(-c2nc(C(=O)N3CCN(Cc4ccccc4)CC3)cc3c2[C@@H](CCO)N(S(=O)C(C)(C)C)C3)c1 (some centres undefined)	·	·	·	0	0	·	·	·
CCN(CC)c1nc(Oc2ccc(C(=O)OC)cc2)nc(N2CCOCC2)n1	0	·	13	-2	-10	-16*	-7.2	-16
O=C(Nc1cccnc1)c1sc2cccc(F)c2c1Cl	4	-1	-5	-7	6	-20*	-8.2	-2.7
COc1ccc(CC(=O)NC(C)c2ccc3ccccc3c2)cc1 (centres undefined)	0	5	2	8	4	-23*	·	?
Cc1cc(C)c(OCC(=O)OCC(=O)N2CCc3ccccc3C2)c(C)c1	3	-1	6	8	·	-16*	·	-9.6
C[C@@H]1CN([C@H](C)CO)C(=O)c2c(c3ccccc3n2C)-c2ccccc2CO[C@@H]1CN(C)C(=O)CCN(C)C	3	·	-54	3	·	-19*!	·	-3.8
Cc1cccc(-c2ccc([C@H]3[C@@H](CO)N4CCCCN(S(=O)(=O)c5ccccc5C)C[C@@H]34)cc2)c1	·	-2	·	0	-1	2	-3.9	-3
Cc1ccc(S(=O)(=O)Nc2ccc3c(c2)CC(=O)N([C@@H](C)CO)C[C@@H](C)[C@H](CN(C)C(=O)Nc2ccc(C(F)(F)F)cc2)O3)cc1	·	0	11[16.7 µM]	-15	3	1	·	·
CC(=O)Nc1ccc(S(=O)(=O)Nc2ccc(C)c([N+](=O)[O-])c2)cc1	-8	0	19	7	·	-26*	·	?
O=C(CCN1CCCCC1)NCC[C@@H]1CC[C@@H](NS(=O)(=O)c2cccc(Cl)c2)[C@H](CO)O1	-10	·	-5[16.7 µM]	·	-3	4	·	·
CC(C)(C)CC(=O)NCCc1csc(-c2ccccc2)n1	6	·	15	-3	12	-16*	-3.8	?
Nc1nc(Nc2ccccc2F)nc(NCc2ccco2)c1[N+](=O)[O-]	-7	·	-1	1	·	-20*	?	·
CC(C)NC(=O)Nc1cccc2c1O[C@H](CN(C)C(=O)Nc1ccc(F)cc1)[C@@H](C)CN([C@@H](C)CO)C2=O	·	-1	·	-10	7	3	·	·
CCC(C(=O)NC1CCCC1)n1c(-c2ccnc3ccccc23)nc2ccccc21 (centres undefined)	-1	·	-43	-4	·	-14*	-16	-14
C=Cn1cc[n+](CC(=O)c2cccs2)c1	2	2	5	-6	7	2	·	·
C/C=C/c1ccc([C@H]2[C@@H](CO)N(C(=O)CC)[C@@H]2CNCC2CCCCC2)cc1	-21	·	·	2	·	2	·	·
O=C(O)c1ccccc1Nc1cc(Cl)c2nonc2c1[N+](=O)[O-]	-4	-135	11	9	13	-20*	?	·
SMILES	FN deposit inh	PglD DTNB	Env fusion inh	DENV2 CPE	PGC1a acetyl inh	rRNA inh HTS	AID977621	AID977628
COc1ccc(C#Cc2ccc([C@H]3[C@@H](CO)N4CCCCN(C(=O)Nc5cccc(F)c5)C[C@H]34)cc2)cc1	·	-5	·	·	-39	-48*	3.3	-14
CCCc1cc(C(=O)NCCc2ccccc2)no1	-9	-1	1	-5	-7	0	·	·
CCOc1ccccc1OCCCC(=O)N1CCN(S(=O)(=O)c2ccccc2C#N)CC1	-21	2	-18	0	·	-1	·	·
COc1ccc(OC2C(=O)N(Cc3ccc4c(c3)OCO4)C2c2cccs2)cc1 (centres undefined)	·	-4	68*	-6	-15	-22*	-16	·
C[C@@H]1CCCCO[C@H](CN(C)C(=O)CCCN(C)C)[C@H](C)CN([C@H](C)CO)C(=O)c2cc(NC(=O)Nc3cccc4ccccc34)ccc2O1	·	3	17[16.7 µM]	-2	2	2	·	?
CCCN1CCN(C(=O)c2ccc(Sc3ccc(C)cc3)c(NC(C)=O)c2)CC1	·	·	·	3	-6	-13*	-22	-3.8
COCCCNC(=O)c1ccc(-c2nc3ccccc3nc2-c2ccccc2)cc1	-3	0	5	20	-2	-32*	0.2	-3.1
O=C(C1CCOCC1)N1C[C@@H]2[C@H](c3ccccc31)[C@@H](CO)N2Cc1ccccc1	·	2	·	·	-2	1	·	·
C[C@@H]1CC=CC[C@H](c2cccc(Cl)c2)NC(=O)[C@H](C)N(C)C(=O)c2ccccc2O1 (mixture of isomers)	-7	·	·	·	·	-14	·	·
Nc1ccc(N=Nc2ccccc2)c2ccccc12	9	·	-35	-4	·	4	·	·
CCOC(=O)c1c(CNc2ccncc2)n(C)c2cc(Br)c(O)cc12	-19	·	10	2	·	14	·	·
C[C@@H]1CCCCO[C@H](CN(C)C(=O)c2ccccc2)[C@@H](C)CN([C@H](C)CO)C(=O)c2cc(NC(=O)Nc3ccc4c(c3)OCO4)ccc2O1	·	1	-14[16.7 µM]	3	10	1	·	·
O=S(=O)(Cc1ccccc1)N1CCCCN2[C@@H](CO)[C@@H](c3ccc(-c4cccnc4)cc3)[C@@H]2C1	·	-4	·	9	5	-28*	-0.82	?
